The source of these data is ChEMBL document CHEMBL4130626, “α-Arylidene Diacylglycerol-Lactones (DAG-Lactones) as Selective Ras Guanine-Releasing Protein 3 (RasGRP3) Ligands” (J Med Chem, 2018).

Experiment [1] addresses T1, Protein kinase C delta type (Homo sapiens, UniProt Q05655). The experiment in a line: Activation of PKCdelta in human Ramos cells expressing RasGRP3 assessed as phosphorylation at ser299 residues after 30 mins by immunoblot method. In kind it is cell-based. The essentials:
(§1)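 PKCδ activation read as phospho-S299 on western blots of lysates (50 µg protein, 10% SDS-PAGE, milk blocking, anti-PKCδS299 overnight). Cells: GFP-RasGRP1/3-transfected HEK293 or LNCaP, or Ramos, treated 30 min at 37 °C with half-log doses (maximum 10 µM), 1000 nM PMA or DMSO. Scanned intensities normalized to 1000 nM PMA; EC50 mean ± SEM, n = 3; values above 10 µM extrapolated.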
For orientation: In western blotting, separated proteins are transferred to a membrane and probed.

For experiment [2], the target named is T2, Ras guanyl-releasing protein 3 (Homo sapiens, UniProt Q8IV61).
T2 sequence (Q8IV61 whole entry): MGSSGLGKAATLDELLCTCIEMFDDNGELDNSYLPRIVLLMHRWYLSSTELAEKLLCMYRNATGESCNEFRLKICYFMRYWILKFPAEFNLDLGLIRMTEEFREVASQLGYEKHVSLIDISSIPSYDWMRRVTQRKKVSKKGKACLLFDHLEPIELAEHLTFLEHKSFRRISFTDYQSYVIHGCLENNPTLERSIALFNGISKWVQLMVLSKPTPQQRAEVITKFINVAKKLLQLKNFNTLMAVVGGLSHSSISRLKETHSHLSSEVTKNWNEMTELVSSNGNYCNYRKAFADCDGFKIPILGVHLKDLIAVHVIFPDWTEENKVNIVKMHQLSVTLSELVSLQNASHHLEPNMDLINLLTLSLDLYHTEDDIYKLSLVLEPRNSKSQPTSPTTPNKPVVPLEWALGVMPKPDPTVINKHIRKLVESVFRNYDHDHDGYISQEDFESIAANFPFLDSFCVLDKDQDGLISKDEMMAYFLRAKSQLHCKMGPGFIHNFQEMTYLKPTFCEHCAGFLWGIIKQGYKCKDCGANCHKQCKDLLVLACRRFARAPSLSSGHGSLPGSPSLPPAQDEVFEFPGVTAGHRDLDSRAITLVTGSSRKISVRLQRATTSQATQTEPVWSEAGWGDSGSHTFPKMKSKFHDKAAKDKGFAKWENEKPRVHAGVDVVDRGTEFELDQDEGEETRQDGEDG
The experiment in a line: Displacement of [3H]PDBu from full length MBP-tagged human RasGRP3 expressed in Escherichia coli BL21 (DE3) after 5 mins by scintillation counting. A digest of the protocol:
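Competition of [3H]PDBu binding by polyethylene glycol precipitation, with 100 µg/ml phosphatidylserine and ≤0.003% Triton X-100, 5 min at 37 °C. Proteins: full-length purified human PKCα, PKCε; full-length RasGRP1; MBP-RasGRP3 from E. coli BL21(DE3) induced with 0.3 mM IPTG 6 h at room temperature. Ki mean ± SEM of ≥2 experiments, triplicate points.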

For experiment [3], the species on record is Homo sapiens. The experiment in a line: Selectivity ratio of EC50 for PKCdelta (unknown origin) expressed in human LNCAP cells harboring GFP-tagged RasGRP3 to EC50 for GFP-tagged RasGRP3 (unknown origin) expressed in human LNCAP cells. Type of experiment: cell-based.
The target of experiment [4] is T2, Ras guanyl-releasing protein 3. The experiment in a line: Activation of GFP-tagged RasGRP3 (unknown origin) expressed in HEK293 cells assessed as ERK1/2 phosphorylation after 30 mins by immunoblot method. Type of experiment: cell-based. The essentials: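 Cells expressing GFP-RasGRP1/3 (HEK293 or LNCaP, 48 h after plating, transfected; expression checked by fluorescence 24-48 h later) or Ramos with endogenous RasGRP3 treated with half-log increasing concentrations (max 10 µM), 1000 nM PMA or DMSO, 37 °C, 30 min, 5% CO2. RasGTP by Raf1 RBD bead pulldown and anti-Pan-Ras immunoblot; pERK by western blot. Band intensities normalized to 1000 nM PMA; EC50 from n = 3.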

The target in experiment [5] is T1, Protein kinase C delta type. The experiment in a line: Activation of PKCdelta (unknown origin) expressed in human LNCAP cells harboring GFP-tagged RasGRP3 assessed as phosphorylation at ser299 residues after 30 mins by immunoblot method. Type of experiment: cell-based. The essentials: as §1

T1 sequence (Q05655 whole entry): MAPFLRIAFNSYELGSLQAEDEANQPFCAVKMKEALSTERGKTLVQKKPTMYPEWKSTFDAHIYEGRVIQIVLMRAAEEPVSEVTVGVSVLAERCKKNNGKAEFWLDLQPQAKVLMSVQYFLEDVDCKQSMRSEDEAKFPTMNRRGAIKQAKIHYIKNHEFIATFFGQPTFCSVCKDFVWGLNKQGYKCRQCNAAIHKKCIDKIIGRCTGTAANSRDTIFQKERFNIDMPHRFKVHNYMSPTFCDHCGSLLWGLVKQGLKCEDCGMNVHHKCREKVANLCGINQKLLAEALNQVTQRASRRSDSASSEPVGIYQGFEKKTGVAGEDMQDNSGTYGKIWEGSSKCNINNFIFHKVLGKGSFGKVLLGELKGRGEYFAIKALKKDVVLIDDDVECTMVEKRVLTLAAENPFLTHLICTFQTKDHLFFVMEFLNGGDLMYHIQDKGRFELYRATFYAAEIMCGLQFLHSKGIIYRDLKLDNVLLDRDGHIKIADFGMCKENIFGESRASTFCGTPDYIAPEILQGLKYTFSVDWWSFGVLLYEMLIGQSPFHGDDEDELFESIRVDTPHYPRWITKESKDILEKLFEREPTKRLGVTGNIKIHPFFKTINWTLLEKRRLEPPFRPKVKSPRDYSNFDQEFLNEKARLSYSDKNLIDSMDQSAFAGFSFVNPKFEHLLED

Broadly, the EC50 is the midpoint of the concentration-response curve. Usually Ki stands for a measure of affinity in units of concentration, obtained from inhibition or displacement. Low values mean higher affinity, high ones lower affinity. With `Cn1cc(/C=C2\CC(CO)(COC(=O)C(C)(C)C)OC2=O)c2ccccc21` (stereo not given), the EC50 came out at 24.6 µM in experiment [1], 4.66 µM in experiment [4] and 8.28 µM in experiment [5]. Moreover, in experiment [2], the Ki was 0.00175 µM. The Ratio EC50 in experiment [3] turned out to be 12.9.
